# Experiments:
# Type in all cases: functional, organism-based
# Conditions in all cases: 168 h
# [1] = system: Mycobacterium tuberculosis; assay: Antimycobacterial activity against INH-resistant Mycobacterium tuberculosis expressing inhA+ assessed as bacterial growth inhibition measured after 1 week by MABA assay
# Summary of the method: (§1)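 Colonies grown on 7H10+OADC agar at 37 °C, then to mid-log in 7H9+OADC; about 4×10^5 CFU/mL inoculated into 7H9 with escalating compound concentrations. Incubated 37 °C for 1 week, then resazurin (0.6 mM in PBS) mixed 8:5 with 20 % Tween 80 was added and incubated overnight at 37 °C. Fluorescent resorufin read-out gave IC50.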
# [2] = system: Mycobacterium tuberculosis; assay: Antimycobacterial activity against Rifampicin-resistant Mycobacterium tuberculosis expressing rpoB+ assessed as bacterial growth inhibition measured after 1 week by MABA assay; summary of the method: as §1
# [3] = system: Mycobacterium tuberculosis; assay: Antimycobacterial activity against INH-resistant Mycobacterium tuberculosis expressing katG+ assessed as bacterial growth inhibition measured after 1 week by MABA assay; summary of the method: as §1
SMILES,IC50 [1],IC50 [2],IC50 [3]
[O-][n+]1c2ccccc2[n+]([O-])c2c(O)cc(O)cc21,125 nM,1000 nM,500 nM
COCOc1cc(O)c2c(c1)[n+]([O-])c1ccccc1[n+]2[O-],125 nM,125 nM,125 nM
[O-][n+]1c2cccc(O)c2[n+]([O-])c2cccc(O)c21,–,–,70 nM
COc1cc(OC(C)=O)c2c(c1)[n+]([O-])c1ccccc1[n+]2[O-],125 nM,250 nM,125 nM
CCOCOc1cc(O)c2c(c1)[n+]([O-])c1ccccc1[n+]2[O-],4 nM,31.2 nM,62.5 nM
CCOCOc1cc(OC)c2c(c1)[n+]([O-])c1ccccc1[n+]2[O-],31.2 nM,31.2 nM,62.5 nM
COc1cc(OC)c2c(c1)[n+]([O-])c1ccccc1[n+]2[O-],125 nM,125 nM,125 nM
[O-][n+]1c2ccccc2[n+]([O-])c2c(O)cccc21,–,–,50 nM
CCOC(=O)COc1cc(O)c2c(c1)[n+]([O-])c1ccccc1[n+]2[O-],62.5 nM,250 nM,250 nM
COc1cc(O)c2c(c1)[n+]([O-])c1ccccc1[n+]2[O-],16 nM,62.5 nM,62.5 nM
COc1cccc2c1[n+]([O-])c1ccccc1[n+]2[O-],125 nM,125 nM,125 nM
CCOc1cc(O)c2c(c1)[n+]([O-])c1ccccc1[n+]2[O-],4 nM,62.5 nM,62.5 nM
CC(=O)Oc1cc(O)c2c(c1)[n+]([O-])c1ccccc1[n+]2[O-],500 nM,1000 nM,1000 nM
COc1cccc2c1[n+]([O-])c1cccc(O)c1[n+]2[O-],62.5 nM,62.5 nM,62.5 nM
CCOC(=O)COc1cc(OC)c2c(c1)[n+]([O-])c1ccccc1[n+]2[O-],250 nM,250 nM,250 nM

# Source: ChEMBL document CHEMBL6153049, “Functionalized regioisomers of the natural product phenazines myxin and iodinin as potent inhibitors of Mycobacterium tuberculosis and human acute myeloid leukemia cells” (Eur J Med Chem, 2025)
